Laboratory results reported in article PMC5692558 (Proceedings of the National Academy of Sciences of the …, 2017).
Changes are numbered by the printed parent chain. In names and notes the source's numbering stands. Entries after “also recorded” stand apart in the source; their conditions may differ.

Key:
STAC3 W284S = assay: ITC, II–III loop with STAC3 W284S; assay type: binding, human; details: 25 °C, pH 7.4, NAM mutant W284S
human CaV1.2 = assay: CaV1.2 inactivation; assay type: cell-based; details: Xenopus oocytes, two-electrode voltage clamp, Ba^2+ or Ca^2+ solution
How it was run: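 Human CaV1.2 α1c (splice variant a1c77) cRNA (8.2–10.9 ng) was co-injected with rabbit β1 (11.7–15.5 ng), with optional rabbit α2δ (11.7 ng) and human STAC3 isoform a (9.8–13.0 ng). Oocytes were held at 18 °C in OR3 (pH 7.6) and recorded 3–4 d later. BAPTA was pre-injected; perfusate was 40 mM Ba2+ or Ca2+, pH 7.4. P/4 leak subtraction; two-tailed unpaired t test.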

CaV1.2 = details: ref [15]; cited from earlier work
[1] = molecular target: T1, STAC2 tandem SH3 domains (residues 296–411) (human, UniProt Q6ZMT1 296-411); assay: ITC
T1 sequence (looked up): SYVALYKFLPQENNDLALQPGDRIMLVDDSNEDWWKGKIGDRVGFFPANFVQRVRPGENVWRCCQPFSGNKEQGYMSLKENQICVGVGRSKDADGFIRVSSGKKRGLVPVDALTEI

[2] = molecular target: T2, STAC1 tandem SH3 domains (residues 288–402) (human, UniProt Q99469 288-402); assay: ITC
T2 sequence (looked up): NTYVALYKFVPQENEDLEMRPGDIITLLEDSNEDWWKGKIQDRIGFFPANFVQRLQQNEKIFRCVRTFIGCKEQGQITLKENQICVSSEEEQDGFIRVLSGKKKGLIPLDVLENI

[3] = molecular target: T3, STAC3 tandem SH3 domains (residues 245–364) (human, UniProt Q96MF2-1 245-364); assay: ITC
T3 sequence (looked up): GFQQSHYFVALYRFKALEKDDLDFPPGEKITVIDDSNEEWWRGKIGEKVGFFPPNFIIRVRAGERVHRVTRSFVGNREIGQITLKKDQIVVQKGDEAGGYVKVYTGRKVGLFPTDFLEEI

stac^−/− myotubes = details: ref [16], cited from earlier work
[4] = system: skeletal muscle CaV1.1 complex; details: STAC3 W284S; ref [18]; listed as NAM mutation; cited from earlier work
[5] = molecular target: T4, STAC2 tandem SH3 domains with Gln-306 mutated to Leu (human, UniProt Q6ZMT1 296-411, Gln-306 to Leu); assay: ITC
T4 sequence (looked up): T1 sequence (looked up) with Q11L

CaV1.1 728–775: fragment 728–775 of the CaV1.1 II–III loop (core II–III loop) (NVNEVKDPYPSADFPGDDEEDEPEIPLSPRPRPLAELQLKEKAVPIPE; left off: His6, end not stated, cleaved | maltose-binding protein, end not stated, cleaved)
interaction detected by ITC (STAC3 W284S): no longer able to detect an interaction
interaction detected by ITC (STAC3 W284S; listed as II–III loop peptide): decreases the affinity to levels below detection

IPRAAA: mutation at the binding interface tested for CaV1.2 inactivation (NVNEVKDPYPSADFPGDDEEDEPEAALSPAPRPLAELQLKEKAVPIPE; left off: His6, end not stated, cleaved | maltose-binding protein, end not stated, cleaved)
effect on slowing of CaV1.2 inactivation induced by STAC3 (human CaV1.2): neither mutations at the binding interface (W284S or IPRAAA) nor an outright deletion of both SH3 domains affected the slowing of inactivation

B1: STAC3: human STAC3 isoform a (NP_659501.1) (protein)
chain: T3 sequence (looked up)
modifications: left off: His6, end not stated, cleaved | maltose-binding protein, end not stated, cleaved
effect on inactivation of CaV1.2 (CaV1.2): dramatic reduction in the speed of inactivation

B2: CaV1.1 728–775 (core II–III loop) (domain or fragment, human, UniProt Q13698 728-775, looked up)
chain: NVNEVKDPYPSADFPGDDEEDEPEIPLSPRPRPLAELQLKEKAVPIPE
Kd [1]: 1.85 µM
fold higher affinity than STAC2 [2]: ~2.4 fold
fold higher affinity than STAC2 [3]: ~2.2 fold

B3: deletion of both SH3 domains: truncated STAC3 missing both SH3 domain (1–244) (protein, UniProt Q96MF2 1-244, looked up, fragment)
chain: MTEKEVLESPKPSFPAETRQSGLQRLKQLLRKGSTGTKEMELPPEPQANGEAVGAGGGPIYYIYEEEEEEEEEEEEPPPEPPKLVNDKPHKFKDHFFKKPKFCDVCARMIVLNNKFGLRCKNCKTNIHEHCQSYVEMQRCFGKIPPGFHRAYSSPLYSNQQYACVKDLSAANRNDPVFETLRTGVIMANKERKKGQADKKNPVAAMMEEEPESARPEEGKPQDGNPEGDKKAEKKTPDDKHKQP
effect on slowing of CaV1.2 inactivation induced by STAC3 (human CaV1.2): neither mutations at the binding interface (W284S or IPRAAA) nor an outright deletion of both SH3 domains affected the slowing of inactivation; also recorded: still resulted in slower inactivation

B4: W284S: STAC3 disease mutation linked to Native American myopathy (protein)
chain: MTEKEVLESPKPSFPAETRQSGLQRLKQLLRKGSTGTKEMELPPEPQANGEAVGAGGGPIYYIYEEEEEEEEEEEEPPPEPPKLVNDKPHKFKDHFFKKPKFCDVCARMIVLNNKFGLRCKNCKTNIHEHCQSYVEMQRCFGKIPPGFHRAYSSPLYSNQQYACVKDLSAANRNDPVFETLRTGVIMANKERKKGQADKKNPVAAMMEEEPESARPEEGKPQDGNPEGDKKAEKKTPDDKHKQPGFQQSHYFVALYRFKALEKDDLDFPPGEKITVIDDSNEESWRGKIGEKVGFFPPNFIIRVRAGERVHRVTRSFVGNREIGQITLKKDQIVVQKGDEAGGYVKVYTGRKVGLFPTDFLEEI
modifications: left off: His6, end not stated, cleaved | maltose-binding protein, end not stated, cleaved
effect on slowing of CaV1.2 inactivation induced by STAC3 (human CaV1.2): neither mutations at the binding interface (W284S or IPRAAA) nor an outright deletion of both SH3 domains affected the slowing of inactivation
effect on EC coupling (stac^−/− myotubes; STAC3 W284S (NAM mutation)): diminished EC coupling; also recorded: large reduction in EC coupling
effect on depolarization-induced calcium release (stac^−/− myotubes; reconstituted stac^−/− myotubes, [17]): drastic reduction in depolarization-induced calcium release
recruitment of STAC3 into the skeletal muscle CaV1.1 complex / interaction with CaV1.1 [4]: did not appear to abolish the interaction between CaV1.1 and STAC3

B5: CaV1.1 747–760 (minimal peptide) (peptide, UniProt Q13698 747-760, looked up)
peptide: EDEPEIPLSPRPRP
fold lower affinity than wild type [5]: ~2 fold
Kd [3]: 10.6 µM
